The text below walks through data of ChEMBL document CHEMBL1137762, “Design, microwave-assisted synthesis and HIV-RT inhibitory activity of 2-(2,6-dihalophenyl)-3-(4,6-dimethyl-5-(un)substituted-pyrimidin-2-yl)thiazolidin-4-ones” (Bioorg Med Chem, 2009).

Molecules are shown by their SMILES.

The assay has as its target Human immunodeficiency virus type 1 reverse transcriptase (Human immunodeficiency virus 1, UniProt Q72547). Put plainly: Inhibition of HIV1 reverse transcriptase after 1 hr by ELISA. A digest of the protocol: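 Commercial colorimetric RT kit; template/primer complex, biotin- and DIG-labelled dNTPs and RT enzyme in lysis buffer, with or without inhibitor, incubated 1 h at 37 °C. Product captured on streptavidin-coated plate, washed, probed with anti-DIG-peroxidase, then ABTS substrate added; absorbance read at 405 nm.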

Usually IC50 stands for the concentration needed to halve the response being measured. A lower IC50 goes with greater potency.

Take `Cc1nc(N2C(=O)CSC2c2c(F)cccc2Cl)nc(C)c1C` (stereo unspecified): 380 nM corresponded to half-maximal inhibition (IC50).

In turn, `Cc1nc(N2C(=O)CSC2c2c(Cl)cccc2Cl)nc(C)c1C` (stereo unspecified) showed an IC50 of 830 nM.

`CCCCCc1c(C)nc(N2C(=O)CSC2c2c(Cl)cccc2Cl)nc1C` (stereo unspecified) returned an IC50 of 74400 nM.

On to `Cc1nc(N2C(=O)CSC2c2c(Cl)cccc2Cl)nc(C)c1CCC#N` (stereo unspecified), for which half-maximal inhibition (IC50) was put at 1020 nM.

As for `CCCCc1c(C)nc(N2C(=O)CSC2c2c(F)cccc2Cl)nc1C` (stereo unspecified), the IC50 turned out to be 16000 nM.

`CCCCCc1c(C)nc(N2C(=O)CSC2c2c(F)cccc2Cl)nc1C` (stereo unspecified) gave a half-inhibitory concentration (IC50) of 16200 nM.

`C=CCc1c(C)nc(N2C(=O)CSC2c2c(F)cccc2Cl)nc1C` (stereo unspecified) yielded an IC50 of 2920 nM.

`Cc1nc(N2C(=O)CSC2c2c(F)cccc2Cl)nc(C)c1CCC#N` (stereo unspecified) displayed an IC50 of 2010 nM.

For the molecule `CCc1c(C)nc(N2C(=O)CSC2c2c(F)cccc2Cl)nc1C` (stereo unspecified), the IC50 amounted to 230 nM.

Molecule `CCCc1c(C)nc(N2C(=O)CSC2c2c(Cl)cccc2Cl)nc1C` (stereo unspecified) registered an IC50 of 770 nM.

In turn, `CCCCc1c(C)nc(N2C(=O)CSC2c2c(Cl)cccc2Cl)nc1C` (stereo unspecified) showed an IC50 of 4290 nM.

`Cc1nc(N2C(=O)CSC2c2c(Cl)cccc2Cl)nc(C)c1Br` (stereo unspecified) came in with an IC50 of 9820 nM. This IC50 is about 2.3-fold higher than that of the molecule before.

With `C=CCc1c(C)nc(N2C(=O)CSC2c2c(Cl)cccc2Cl)nc1C` (stereo unspecified), half-maximal inhibition (IC50) required 1220 nM. Compared with the last molecule, the IC50 is about 8-fold lower.

Consider `CCCc1c(C)nc(N2C(=O)CSC2c2c(F)cccc2Cl)nc1C` (stereo unspecified), for which half-maximal inhibition (IC50) was put at 850 nM.

In the case of `Cc1nc(N2C(=O)CSC2c2c(F)cccc2Cl)nc(C)c1Br` (stereo unspecified), the IC50 turned out to be 1520 nM.

`CCc1c(C)nc(N2C(=O)CSC2c2c(Cl)cccc2Cl)nc1C` (stereo unspecified): the IC50 is 260 nM.
